Columns and labels:
[1] = target: T1, Receptor-interacting serine/threonine-protein kinase 1 (Homo sapiens) (UniProt Q13546); assay: Inhibition of RIPK1 in human FADD-deficient Jurkat I 2.1 cells assessed as protection against TNFalpha-induced necroptosis measured after 24 hrs by MTS assay
T1 sequence (whole entry): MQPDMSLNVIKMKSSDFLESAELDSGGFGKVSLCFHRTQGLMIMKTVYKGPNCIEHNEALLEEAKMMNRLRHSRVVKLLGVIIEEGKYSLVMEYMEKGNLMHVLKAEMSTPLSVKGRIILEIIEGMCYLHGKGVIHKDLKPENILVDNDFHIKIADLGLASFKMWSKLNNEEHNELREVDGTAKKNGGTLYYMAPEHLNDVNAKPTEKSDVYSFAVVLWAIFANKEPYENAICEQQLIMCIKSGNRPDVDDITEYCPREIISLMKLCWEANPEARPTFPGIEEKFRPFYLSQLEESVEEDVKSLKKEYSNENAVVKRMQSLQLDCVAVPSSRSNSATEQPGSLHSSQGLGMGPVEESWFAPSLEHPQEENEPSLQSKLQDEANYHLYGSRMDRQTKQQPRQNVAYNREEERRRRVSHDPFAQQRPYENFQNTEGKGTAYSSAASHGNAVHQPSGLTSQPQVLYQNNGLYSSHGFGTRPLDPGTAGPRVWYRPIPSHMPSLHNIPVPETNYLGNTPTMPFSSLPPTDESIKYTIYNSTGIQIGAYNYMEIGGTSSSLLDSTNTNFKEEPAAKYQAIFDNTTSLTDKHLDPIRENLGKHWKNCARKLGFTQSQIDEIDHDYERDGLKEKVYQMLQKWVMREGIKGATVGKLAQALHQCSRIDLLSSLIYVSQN

[2] = Cytotoxicity against human FADD-deficient Jurkat I 2.1 cells assessed as reduction in cell viability at 10 uM measured after 24 hrs by MTS assay; assay type: cell-based; details: jurkat i 2.1, 24 h
[3] = system: TERT-RPE1; assay: Cytotoxicity against human TERT-RPE1 cells assessed as increase in LDH release at 0.01 to 50 uM measured after 24 hrs by CyQUANT reagent based assay; assay type: cell-based; details: tert-rpe1, 24 h, dose 0.01-50 µM
In short: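 hTERT RPE-1 cells (DMEM-F12-Glutamax, 10% FCS, 37 °C, 5% CO2) exposed 24 h to compound from 0.01 to 50 μM; viability measured.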

[4] = target: CDK2/Cyclin A2 (Homo sapiens, UniProt P24941); assay: Inhibition of human CDK2/cyclin A using histone H1 as substrate by ADP-glo assay; assay type: protein-complex assay
[5] = target: Cyclin-dependent kinase 5/CDK5 activator 1 (Homo sapiens, UniProt Q00535); assay: Inhibition of human recombinant CDK5/p25 expressed in bacterial expression using histone H1 as substrate by ADP-glo assay
Sequence of Cyclin-dependent kinase 5/CDK5 activator 1 (Q00535 whole entry): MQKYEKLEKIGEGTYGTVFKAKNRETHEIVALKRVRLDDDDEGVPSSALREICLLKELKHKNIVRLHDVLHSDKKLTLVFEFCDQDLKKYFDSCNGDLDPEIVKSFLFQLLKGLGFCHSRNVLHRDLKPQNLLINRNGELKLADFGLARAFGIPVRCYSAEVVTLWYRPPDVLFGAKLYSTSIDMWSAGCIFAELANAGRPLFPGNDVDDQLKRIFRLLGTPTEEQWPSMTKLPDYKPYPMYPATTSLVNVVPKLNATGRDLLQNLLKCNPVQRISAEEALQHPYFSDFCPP
Sequence of Cyclin-dependent kinase 5/CDK5 activator 1 (Q15078 whole entry, further chain): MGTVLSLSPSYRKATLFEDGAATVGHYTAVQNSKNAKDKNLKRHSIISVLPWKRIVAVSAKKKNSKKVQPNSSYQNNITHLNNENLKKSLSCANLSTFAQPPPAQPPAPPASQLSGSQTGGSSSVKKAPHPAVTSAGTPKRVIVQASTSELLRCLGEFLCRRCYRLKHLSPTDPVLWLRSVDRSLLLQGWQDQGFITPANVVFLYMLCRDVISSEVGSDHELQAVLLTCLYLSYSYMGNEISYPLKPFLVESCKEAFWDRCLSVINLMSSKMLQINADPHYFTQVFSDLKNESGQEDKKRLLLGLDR

[6] = target: CDK9/cyclin T1 (Homo sapiens, UniProt P50750); assay: Inhibition of human recombinant CDK9/cyclin T expressed in baculovirus infected Sf9 insect cells using YSPTSPSYSPTSPSYSPTSPSKKKK as substrate by ADP-glo assay
Sequence of CDK9/cyclin T1 (O60563 whole entry): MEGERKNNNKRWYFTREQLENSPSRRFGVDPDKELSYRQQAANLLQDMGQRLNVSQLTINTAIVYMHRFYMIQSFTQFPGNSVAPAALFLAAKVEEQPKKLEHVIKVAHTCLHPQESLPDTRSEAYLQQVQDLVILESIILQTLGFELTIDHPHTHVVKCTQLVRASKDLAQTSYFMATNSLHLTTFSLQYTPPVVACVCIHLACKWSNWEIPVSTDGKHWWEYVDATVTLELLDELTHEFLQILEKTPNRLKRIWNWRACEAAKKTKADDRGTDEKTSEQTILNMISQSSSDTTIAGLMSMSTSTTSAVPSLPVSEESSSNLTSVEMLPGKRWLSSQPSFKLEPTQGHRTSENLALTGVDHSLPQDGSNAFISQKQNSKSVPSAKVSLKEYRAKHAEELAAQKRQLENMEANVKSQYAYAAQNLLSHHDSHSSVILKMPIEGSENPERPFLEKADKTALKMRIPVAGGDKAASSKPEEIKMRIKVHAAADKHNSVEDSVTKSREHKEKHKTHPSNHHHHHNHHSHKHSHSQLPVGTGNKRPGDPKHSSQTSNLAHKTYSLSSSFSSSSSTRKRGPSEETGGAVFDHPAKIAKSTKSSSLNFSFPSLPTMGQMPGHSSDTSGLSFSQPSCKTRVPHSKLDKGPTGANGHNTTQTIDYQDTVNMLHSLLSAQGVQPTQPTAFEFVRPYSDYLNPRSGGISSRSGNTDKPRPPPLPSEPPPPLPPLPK
Sequence of CDK9/cyclin T1 (P50750 whole entry): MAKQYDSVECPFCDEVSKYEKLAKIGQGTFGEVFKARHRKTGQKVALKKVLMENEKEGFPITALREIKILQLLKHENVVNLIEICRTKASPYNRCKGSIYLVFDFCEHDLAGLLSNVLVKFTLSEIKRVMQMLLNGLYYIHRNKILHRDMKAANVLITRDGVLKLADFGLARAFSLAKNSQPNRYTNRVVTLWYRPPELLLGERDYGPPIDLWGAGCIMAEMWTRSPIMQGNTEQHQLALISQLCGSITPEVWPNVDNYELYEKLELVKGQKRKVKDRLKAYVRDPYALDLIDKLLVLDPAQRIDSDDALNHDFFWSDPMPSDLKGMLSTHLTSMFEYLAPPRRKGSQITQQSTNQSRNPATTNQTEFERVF

[7] = target: Dual specificity protein kinase CLK1 (Mus musculus, UniProt P22518); assay: Inhibition of mouse recombinant CLK1 expressed in bacterial expression system using GRSRSRSRSRSR as substrate by ADP-glo assay
Sequence of Dual specificity protein kinase CLK1 (P22518 whole entry, the tested form may be a part): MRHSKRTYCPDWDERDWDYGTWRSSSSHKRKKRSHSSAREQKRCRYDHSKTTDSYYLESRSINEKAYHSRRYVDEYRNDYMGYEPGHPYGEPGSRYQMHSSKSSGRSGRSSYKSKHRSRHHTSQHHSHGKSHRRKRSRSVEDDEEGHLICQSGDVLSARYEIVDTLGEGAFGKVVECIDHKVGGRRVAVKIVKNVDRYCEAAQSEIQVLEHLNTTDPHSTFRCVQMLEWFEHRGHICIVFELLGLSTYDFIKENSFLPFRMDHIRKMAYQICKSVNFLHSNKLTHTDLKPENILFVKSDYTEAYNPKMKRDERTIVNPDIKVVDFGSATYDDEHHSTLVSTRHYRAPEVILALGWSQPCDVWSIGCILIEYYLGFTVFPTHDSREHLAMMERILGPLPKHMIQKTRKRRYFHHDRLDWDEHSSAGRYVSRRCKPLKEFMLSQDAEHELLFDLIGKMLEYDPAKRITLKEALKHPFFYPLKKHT

[8] = target: Dual specificity tyrosine-phosphorylation-regulated kinase 1A (Rattus norvegicus, UniProt Q63470); assay: Inhibition of recombinant rat DYRK1A kinase domain (1 to 499 residues) expressed in bacterial expression system using KKISGRLSPIMTEQ as substrate by ADP-glo assay
[9] = target: Casein kinase I isoform epsilon (Homo sapiens, UniProt P49674); assay: Inhibition of recombinant human CK1epsilon expressed in baculovirus infected Sf9 insect cells using RRKHAAIGSpAYSITA as substrate by ADP-glo assay
Sequence of Casein kinase I isoform epsilon (P49674 whole entry, the tested form may be a part, canonical isoform): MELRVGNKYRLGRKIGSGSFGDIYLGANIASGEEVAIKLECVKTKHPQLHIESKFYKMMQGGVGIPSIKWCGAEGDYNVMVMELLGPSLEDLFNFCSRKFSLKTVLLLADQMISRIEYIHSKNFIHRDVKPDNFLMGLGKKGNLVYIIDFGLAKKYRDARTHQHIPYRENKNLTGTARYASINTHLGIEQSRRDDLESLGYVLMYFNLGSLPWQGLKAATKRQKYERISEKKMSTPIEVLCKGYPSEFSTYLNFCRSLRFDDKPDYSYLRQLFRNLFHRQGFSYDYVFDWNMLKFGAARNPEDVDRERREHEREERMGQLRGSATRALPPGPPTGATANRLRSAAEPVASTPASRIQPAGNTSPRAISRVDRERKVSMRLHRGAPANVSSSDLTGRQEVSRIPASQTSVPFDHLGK

[10] = target: T2, Tyrosine-protein kinase JAK3 (Homo sapiens, UniProt P52333); assay: Inhibition of recombinant human JAK3 C-terminal domain (781 to 1124 residues) expressed in baculovirus infected Sf9 insect cells using GGEEEEYFELVKKKK as substrate by ADP-glo assay
T2 sequence (P52333 whole entry): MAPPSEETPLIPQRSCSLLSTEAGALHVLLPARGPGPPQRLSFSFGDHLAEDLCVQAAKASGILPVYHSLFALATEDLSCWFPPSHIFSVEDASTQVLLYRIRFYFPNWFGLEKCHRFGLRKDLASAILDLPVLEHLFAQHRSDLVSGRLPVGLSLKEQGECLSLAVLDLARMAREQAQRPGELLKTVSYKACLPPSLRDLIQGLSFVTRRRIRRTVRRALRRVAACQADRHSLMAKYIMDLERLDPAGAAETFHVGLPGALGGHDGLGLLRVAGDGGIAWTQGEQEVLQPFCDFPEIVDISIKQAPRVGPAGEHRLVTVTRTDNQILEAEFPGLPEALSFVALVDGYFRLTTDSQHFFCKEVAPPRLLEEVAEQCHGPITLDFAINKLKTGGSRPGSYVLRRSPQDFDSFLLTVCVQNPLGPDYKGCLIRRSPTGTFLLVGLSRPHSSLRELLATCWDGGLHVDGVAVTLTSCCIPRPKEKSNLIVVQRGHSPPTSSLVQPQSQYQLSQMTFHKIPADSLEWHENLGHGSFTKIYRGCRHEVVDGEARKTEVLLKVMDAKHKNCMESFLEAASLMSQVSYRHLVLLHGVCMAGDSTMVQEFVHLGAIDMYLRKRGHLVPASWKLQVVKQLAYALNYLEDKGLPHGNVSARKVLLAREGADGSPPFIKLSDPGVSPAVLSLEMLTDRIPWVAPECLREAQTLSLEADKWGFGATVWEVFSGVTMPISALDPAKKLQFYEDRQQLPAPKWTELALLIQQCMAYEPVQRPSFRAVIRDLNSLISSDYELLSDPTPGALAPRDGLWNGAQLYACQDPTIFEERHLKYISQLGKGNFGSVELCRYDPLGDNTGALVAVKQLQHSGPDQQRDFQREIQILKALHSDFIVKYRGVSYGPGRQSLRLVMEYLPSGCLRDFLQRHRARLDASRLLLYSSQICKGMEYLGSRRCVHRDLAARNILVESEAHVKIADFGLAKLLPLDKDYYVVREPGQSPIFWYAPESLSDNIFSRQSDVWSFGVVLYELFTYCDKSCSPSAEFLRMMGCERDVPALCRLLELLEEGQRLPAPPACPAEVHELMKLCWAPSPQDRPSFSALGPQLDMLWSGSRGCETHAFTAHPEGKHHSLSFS

[11] = target: Tyrosine-protein kinase ABL1 (Homo sapiens, UniProt P00519); assay: Inhibition of recombinant human ABL1 (118 to 535 residues) expressed in baculovirus infected Sf9 insect cells using EAIYAAPFAKKK as substrate by ADP-glo assay
Sequence of Tyrosine-protein kinase ABL1 (P00519 whole entry, the tested form may be a part): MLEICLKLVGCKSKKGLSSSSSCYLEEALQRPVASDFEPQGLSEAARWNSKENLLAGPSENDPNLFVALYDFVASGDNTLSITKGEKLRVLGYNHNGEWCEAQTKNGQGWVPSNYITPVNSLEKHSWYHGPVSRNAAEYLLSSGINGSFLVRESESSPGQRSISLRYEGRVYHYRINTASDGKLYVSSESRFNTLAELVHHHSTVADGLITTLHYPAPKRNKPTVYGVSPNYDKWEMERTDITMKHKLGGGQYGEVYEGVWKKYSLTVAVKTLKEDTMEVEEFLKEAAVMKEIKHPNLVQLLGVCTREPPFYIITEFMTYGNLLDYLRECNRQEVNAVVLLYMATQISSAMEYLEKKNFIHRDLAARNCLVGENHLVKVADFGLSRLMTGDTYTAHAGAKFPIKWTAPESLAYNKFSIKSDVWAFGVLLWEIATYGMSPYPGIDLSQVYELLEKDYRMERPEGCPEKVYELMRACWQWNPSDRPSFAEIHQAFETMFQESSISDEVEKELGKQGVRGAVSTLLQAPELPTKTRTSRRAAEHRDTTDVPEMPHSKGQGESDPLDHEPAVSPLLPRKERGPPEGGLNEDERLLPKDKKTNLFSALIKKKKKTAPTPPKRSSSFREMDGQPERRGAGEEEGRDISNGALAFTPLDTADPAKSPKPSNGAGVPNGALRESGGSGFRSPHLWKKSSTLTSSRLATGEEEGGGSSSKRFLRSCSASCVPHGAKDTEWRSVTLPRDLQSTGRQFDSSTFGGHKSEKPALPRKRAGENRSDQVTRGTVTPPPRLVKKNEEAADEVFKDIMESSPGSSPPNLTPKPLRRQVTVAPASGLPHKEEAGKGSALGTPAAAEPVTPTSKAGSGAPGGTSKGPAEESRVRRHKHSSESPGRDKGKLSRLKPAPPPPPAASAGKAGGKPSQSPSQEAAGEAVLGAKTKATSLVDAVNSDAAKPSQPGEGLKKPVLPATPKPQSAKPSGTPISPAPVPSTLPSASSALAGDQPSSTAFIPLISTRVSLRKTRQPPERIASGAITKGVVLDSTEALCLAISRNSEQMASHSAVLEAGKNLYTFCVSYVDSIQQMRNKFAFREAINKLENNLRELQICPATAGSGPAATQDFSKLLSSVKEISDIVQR

[12] = target: Receptor-interacting serine/threonine-protein kinase 3 (Homo sapiens, UniProt Q9Y572); assay: Inhibition of recombinant human RIPK3 expressed in baculovirus infected Sf9 insect cells using myelin basic protein as substrate by ADP-Glo assay
Sequence of Receptor-interacting serine/threonine-protein kinase 3 (Q9Y572 whole entry): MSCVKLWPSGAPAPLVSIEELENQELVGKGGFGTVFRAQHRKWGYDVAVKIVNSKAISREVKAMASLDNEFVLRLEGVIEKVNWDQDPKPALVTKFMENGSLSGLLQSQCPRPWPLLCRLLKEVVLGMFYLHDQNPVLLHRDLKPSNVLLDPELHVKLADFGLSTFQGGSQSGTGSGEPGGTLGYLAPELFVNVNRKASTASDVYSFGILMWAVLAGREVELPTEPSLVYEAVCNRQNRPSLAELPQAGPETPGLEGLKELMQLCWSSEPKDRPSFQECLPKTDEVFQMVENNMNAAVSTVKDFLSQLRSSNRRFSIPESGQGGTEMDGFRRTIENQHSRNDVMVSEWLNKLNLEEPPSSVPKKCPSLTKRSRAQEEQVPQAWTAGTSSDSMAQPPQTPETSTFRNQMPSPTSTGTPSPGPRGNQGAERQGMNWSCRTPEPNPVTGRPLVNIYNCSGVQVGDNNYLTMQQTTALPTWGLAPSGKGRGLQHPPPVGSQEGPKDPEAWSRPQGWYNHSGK

Row | SMILES | inhibition [1] | Activity [2] | Activity [3] | IC50 [4] [µM] | IC50 [5] [µM] | IC50 [6] [µM] | IC50 [7] [µM] | IC50 [8] [µM] | IC50 [9] [µM] | IC50 [10] [µM] | IC50 [11] [µM] | IC50 [12] [µM]
1 | CCCCNc1nc2cc([N+](=O)[O-])ccc2s1 | Dose-dependent effect | Non-Toxic | Non-Toxic | > 10 | > 10 | > 10 | > 10 | 2.21 | > 10 | > 10 | > 10 | > 10
2 | CCCCNc1nc2ccc([N+](=O)[O-])cc2[nH]1 | Dose-dependent effect | Non-Toxic | Non-Toxic | > 10 | > 10 | 0.48 | 0.8 | 1.8 | > 10 | > 10 | > 10 | > 10

From ChEMBL document CHEMBL4765378, “Discovery of simplified benzazole fragments derived from the marine benzosceptrin B as necroptosis inhibitors involving the receptor interacting protein Kinase-1” (Eur J Med Chem, 2020)
